S100A4 inh HTS: inhibitors of S100A4-myosin IIA peptide binding, primary screen, biochemical, fluorescence polarization, TAMRA-MyoIIA peptide. Protein S100-A4 (Homo sapiens), P26447. inhibition, % at 10.7 µM. 360,000 tested, 0.14% active;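 active = mean inhibition of at least 70% across replicates, with every replicate also reaching that level; inconclusive = mean inhibition reaches 70% but some replicates fall short; inactive = mean inhibition below 70%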
Target sequence (P26447 whole entry, looked up): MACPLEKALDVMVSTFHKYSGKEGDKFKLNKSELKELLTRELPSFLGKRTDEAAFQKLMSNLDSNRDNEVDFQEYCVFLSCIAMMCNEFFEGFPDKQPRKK
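System – human S100A4 monomer protein, biochemical binding assay · Buffer or medium – Calcium-containing HEPES buffer, pH 7.2 · Timing – 5 min between mix addition and reading · Also added – TAMRA-labelled myosin IIA heavy-chain peptide probe, 5 nM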
Xi reactivation: activators of inactive X chromosome reactivation, primary screen, imaging, XiGFP fibroblasts, GFP high-content imaging, set 2 | 360,000 tested, 0.055% active | XiGFP mouse fibroblasts, % GFP-positive cells imaging, 3 d; cells co-treated with 5-aza-dC sensitizer; scaled so ellipticine positive control = 100% | activation, % at 7.58 µM | AID 743238, 2013;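 active = mean normalized replicate activation at least 10% and every replicate at or above 10%; inconclusive = only one of the two criteria met; inactive = mean below 10% and not all replicates reach 10%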;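 also: 0% = median of on-plate neutral control wells and 100% = ellipticine 6 µM median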
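Assay system: SV40-immortalized XiGFP fibroblast cells, line 68-5-11; buffer or medium: DMEM plus 5-aza-dC sensitizer; compound: one concentration, pinned; timing: compounds 3 days, fix/stain 15 min at room temperature; benchmarks: positive control ellipticine, 6 µM final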
DENV2 CPE: inhibitors of DENV2 cytopathic effect, primary screen, cell-based, plate reader, single concentration. DENV2-infected cells, cytopathic effect rescue. CPE inhibition, % at 9.99 µM. 350,000 tested, 1.7% active. AID 651640, 2012; in the data active = CPE inhibition above about 20%, passing the limit was not always enough; inconclusive = no clear call, values can overlap the other calls; tested in BHK-21 cells;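 also: 0% = median of neutral control wells and 100% = median of positive control wells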
E-selectin induc: E-selectin induction in HUVECs, primary screen, imaging, HUVEC, immunofluorescence imaging, single point. activation, % at 7.58 µM. normalized: neutral wells 0, TNF-alpha wells 100. P16581. 260,000 tested, 0.37% active. AID 686992, 2013;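 active = mean E-selectin-positive cell signal at least 10% of the positive control, reached in at least 60% of replicates, without over 20% cell loss; inconclusive = no rule given, readout overlaps actives, possibly toxicity-flagged; inactive = the rest, including those meeting only one limit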
Target sequence (P16581 whole entry, looked up): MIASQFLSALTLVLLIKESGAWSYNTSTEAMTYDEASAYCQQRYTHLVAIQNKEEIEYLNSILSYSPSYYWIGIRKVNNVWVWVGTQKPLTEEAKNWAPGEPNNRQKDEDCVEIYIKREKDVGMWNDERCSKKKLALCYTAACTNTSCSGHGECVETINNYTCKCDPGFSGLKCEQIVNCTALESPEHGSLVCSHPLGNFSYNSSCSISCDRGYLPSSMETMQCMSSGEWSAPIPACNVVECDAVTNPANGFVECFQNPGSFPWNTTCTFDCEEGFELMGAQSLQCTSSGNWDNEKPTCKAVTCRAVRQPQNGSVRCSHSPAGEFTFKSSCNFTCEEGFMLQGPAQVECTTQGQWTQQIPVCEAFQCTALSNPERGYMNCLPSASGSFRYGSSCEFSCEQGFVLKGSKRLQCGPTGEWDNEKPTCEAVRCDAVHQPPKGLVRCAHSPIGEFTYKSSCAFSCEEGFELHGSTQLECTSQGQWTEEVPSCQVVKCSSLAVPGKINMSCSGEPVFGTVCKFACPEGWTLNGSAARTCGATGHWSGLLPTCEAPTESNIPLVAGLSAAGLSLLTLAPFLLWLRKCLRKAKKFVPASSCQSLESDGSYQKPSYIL
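material = human umbilical vein endothelial cells (HUVEC), E-selectin induction | quantity = 3,000 cells/well | medium = EGM-2 growth medium on 0.1% gelatin-coated wells | technique = immunofluorescence imaging | read-out basis = % PE-positive cells | control set = TNF-alpha positive control, DMSO neutral control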
* = called active by the depositor; ? = inconclusive; · = no result shown; ! = not active in a repeat. This is a sample that favours compounds with a hit; in the whole collection about 2% have one here.

SMILES | S100A4 inh HTS | Xi reactivation | DENV2 CPE | E-selectin induc
CCCNC(=O)C[C@H]1CC[C@@H]2[C@H](COC[C@@H](O)CN2C(=O)c2ccccn2)O1 | -3 | 0 | 89*! | 0
C[C@@H]1CCCCO[C@@H](CN(C)Cc2ccc(Cl)c(Cl)c2)[C@H](C)CN([C@H](C)CO)C(=O)c2cc(NC(=O)Nc3cccc4ccccc34)ccc2O1 | -5 | -1 | -2 | 0
CC(C)NC(=O)N(C)C[C@@H]1OCCCC[C@@H](C)Oc2ccc(NS(=O)(=O)c3cccs3)cc2C(=O)N([C@H](C)CO)C[C@@H]1C | 18 | 0 | 55* | ·
Cc1ccc2nc(-c3ccncc3)cc(C(=O)Nc3ccc(F)cc3C)c2c1 | -5 | 0 | -4 | 1
CCCN(CCC)CCCNC(=O)c1cc2c(=O)[nH]c3ccccc3c2n1C | 4 | 0 | 29* | -2
CC/C(=N\NC(=O)COc1ccc(Br)cc1)c1ccc(OC)c(OC)c1 | 0 | 0 | · | 0
COc1cc(NS(=O)(=O)c2ccc(NC(=O)/C=C/c3ccc([N+](=O)[O-])cc3)cc2)ncn1 | 22 | 0 | 11 | 0
O=[N+]([O-])c1ccc(S(=O)(=O)N/N=C/c2cccs2)cc1 | 47 | 0 | 4 | -1
COCC(=O)Nc1ccc2c(c1)C(=O)N(C)C[C@@H](OC)[C@@H](C)CN(C(=O)c1ccccn1)[C@H](C)CO2 | 1 | 0 | 23* | 0
CC(=O)c1ccc(C(=O)N(C)C2CCCN(Cc3ccccc3F)C2)s1 (stereo not drawn) | -3 | 3 | -6 | 1
COc1cccc(-c2ncc3ccccc3c2COC(=O)c2ccc(F)cc2)c1 | -2 | 0 | 102* | 0
CCOC(=O)CN1CC23C=CC(O2)C(C(=O)NC2CCCCCC2)C3C1=O (stereo not drawn) | 1 | 0 | 0 | ·
O=C(CCc1nnc(Cc2c[nH]c3ccccc23)o1)NCCC1CCCCO1 (stereo not drawn) | 3 | 0 | 54* | 1
Cc1ccc(NC(=S)N(CCCN2CCOCC2)Cc2ccccn2)cc1Cl | · | 0 | · | ·
C[C@H](CO)N1C[C@H](C)[C@H](CN(C)C)Oc2ccc(NC(=O)CCC(F)(F)F)cc2CC1=O | 12 | 0 | -2 | ·
COc1ccc(-c2ccc3c(c2)O[C@H](CN(C)C(=O)c2ccccc2F)[C@@H](C)CN([C@H](C)CO)S3(=O)=O)cc1 | 2 | 0 | 5 | 0
Cc1noc(C)c1NC(=O)N(C)C[C@@H]1Oc2ccc(NS(=O)(=O)c3cccs3)cc2C(=O)N([C@@H](C)CO)C[C@H]1C | -3 | 0 | 38* | -7
NS(=O)(=O)c1ccc(NC(=O)CCC(=O)N2CCOCC2)cc1 | -9 | 0 | 4 | 34*
Cc1ccc2nc(-c3ccc(N4C(=O)CC(N5CCN(CCO)CC5)C4=O)cc3)sc2c1 (stereo not drawn) | · | 0 | · | ·
CC[n+]1c(/C=C2\Sc3ccccc3N2C)ccc2cccc(C)c21 | -11 | 105* | 11 | -1
O=C(c1ccco1)N1CCN(C(=O)c2ccc(-c3cccc(C(F)(F)F)c3)o2)CC1 | -2 | 0 | 101* | ·
CC(=O)Nc1ccc(S(=O)(=O)NCCC(=O)Nc2ncccc2C)cc1 | 16 | 0 | -4 | 3
C[C@@H]1CN([C@@H](C)CO)C(=O)c2cc(-c3ccccc3)cnc2O[C@@H]1CN(C)C(=O)C1CCCCC1 | -5 | -1 | 12 | 0
Cc1ccc(C2=C(O)C(=O)C(c3ccc(C)cc3)=C(O)C2=O)cc1 | -1 | 0 | 56* | 0
O=C(CN1C(=O)NC2(CCCC2)C1=O)N1CCN(S(=O)(=O)c2ccccc2[N+](=O)[O-])CC1 | 4 | 0 | 38* | 2
SMILES | S100A4 inh HTS | Xi reactivation | DENV2 CPE | E-selectin induc
COC(=O)[C@]12CCCCC=C1N(Cc1cccc3ccccc13)C(=O)[C@H](CC(=O)NCCC(C)C)C2 | -3 | 0 | 109* | 0
COc1ccc2c3c([nH]c2c1)[C@H](CO)N(C(C)=O)CC31CN(C(=O)c2cccc(F)c2)C1 | · | 1 | 83* | 0
O=C(C[C@@H]1CC[C@@H](NC(=O)C2CCC2)[C@@H](CO)O1)NC1CCC1 | 3 | 0 | -7 | -1
Cc1nnc(NC(=O)CSc2nnc(CCNC(=O)c3ccccc3F)n2C)s1 | -8 | 0 | 10 | ·
COC(=O)c1[nH]c2cccc(OC)c2c1NC(=O)CCN1CCSCC1 | 8 | 0 | 2 | 8
COc1ccc(CN(C)C[C@H]2OCCCC[C@H](C)Oc3ccc(NS(=O)(=O)c4ccc(F)cc4)cc3C(=O)N([C@H](C)CO)C[C@H]2C)cc1 | -6 | 0 | 33* | ·
O=C(O)C[C@H]1C[C@H]2c3cc(NC(=O)NC4CCCC4)ccc3O[C@H]2[C@@H](CO)O1 | -9 | 0 | 13 | 0
COc1ccc(S(=O)(=O)N2CC3(CN(C(=O)CN(C)C)[C@@H](CO)c4c3c3ccc(OC)cc3n4C)C2)cc1 | -1 | 0 | ? | 0
Cn1cc([N+](=O)[O-])c(C(=O)Nc2ccc(C(=O)N3CCCCC3)cc2)n1 | -1 | 0 | 39* | ·
Cc1cc(NC(=O)CCC(=O)N(c2ccc(F)cc2)C(C(=O)NC2CCCC2)c2ccccc2)no1 (stereo not drawn) | 1 | 0 | 3 | -1
COC(=O)[C@]12C[C@H](CC(=O)N3CCCC3)C(=O)N(Cc3ccccc3)C1=C[C@H](C(C)C)O[C@@H]2C1CC1 | -10 | 0 | ? | 0
COc1ccc(C(CNC(=O)c2cccc(S(=O)(=O)N3CCc4ccccc43)c2)N(C)C)cc1 (stereo not drawn) | -4 | 0 | 0 | 0
CCNNC(=O)C(O)(Cc1ccccc1)Cc1ccccc1 | 2 | 0 | 0 | 0
CCOc1cc(/C=C/C(=O)OCC(=O)N(CC)C2CCS(=O)(=O)C2)cc(Cl)c1OC (stereo not drawn) | -1 | 0 | 2 | 2
C[C@@H]1CN([C@@H](C)CO)C(=O)Cc2cc(NC(=O)c3ccncc3)ccc2O[C@H]1CN(C)S(=O)(=O)c1cccs1 | -20 | -1 | 24* | ·
Cc1noc(C)c1NC(=O)N(C)C[C@@H]1Oc2ccc(NC(=O)c3ccncc3)cc2C(=O)N([C@H](C)CO)C[C@H]1C | 4 | 0 | 3 | 354*
C[C@H]1CN([C@@H](C)CO)C(=O)Cc2cc(NC(=O)CCCCCC(=O)Nc3ccccc3N)ccc2O[C@@H]1CN(C)Cc1ccc(C(F)(F)F)cc1 | 4 | 0 | -5 | 0
O=C(C[C@@H]1CC[C@H]2[C@@H](COC[C@@H](O)CN2Cc2cccc(-c3ccncc3)c2)O1)N1CCCCC1 | 8 | 0 | 29* | 0
O=C(Cc1cccnc1)N[C@H]1CC[C@@H](CCn2cc(-c3ccccc3F)nn2)O[C@H]1CO | 1 | 1 | 7 | 0
Nc1c(C(=O)c2ccccc2)sc2nsc(SCCN3CCCC3)c12 | 1 | ? | 57* | 0
CN(C(=O)c1cccc(NC(=O)Cc2ccc(NC(=O)C3CCN(C(=O)C4CC4)CC3)cc2)c1)C1CCC1 | -7 | 0 | 10 | -6
CC(C)NC(=O)Nc1ccc2c(c1)C(=O)N([C@@H](C)CO)C[C@H](C)[C@H](CN(C)Cc1ccc(C(F)(F)F)cc1)O2 | -18 | 0 | 6 | 51*
OC[C@H]1Nc2ccc(-c3cccc(F)c3)cc2[C@@H]2[C@H]1CCN2Cc1ccc(F)cc1 | 24 | 0 | 48* | 0
